Assay results of several laboratories.
Each line is one published result; the experiments were not run side by side.
Read-out: cell growth or viability

With C=CC(=O)c1cccnc1Nc1cc(C(F)(F)F)ccc1OC the GI50 was 6.19 µM (BXPC-3; SRB; 48 h).
The IC50 of Nc1ccc(/C=C/C(=O)N2CCc3c(oc4c(-c5ccc(F)cc5)cc(-c5ccc(C(=O)N6CCOCC6)nn5)cc34)C2)cn1 is reported as over 20 µM (BXPC-3; CCK-8; 72 h).
Cc1nc(Nc2ccc3c(c2)/C(=C/c2ccccc2Cl)C(=O)N3)c2ccccc2n1 gave an IC50 of 3.34 µM (B16; MTT).
The EC50 of C=CC(=O)NC1CCN(c2ncc3ncnc(Nc4ccc(Oc5ccc6c(c5)ncn6C)c(C)c4)c3n2)CC1 is reported as 6.65 µM (NCI-H2172).
C=CC(=O)c1cccnc1Nc1cc(C(F)(F)F)ccc1OCc1ccccc1 has a GI50 of 11.6 µM (BXPC-3; SRB; 48 h).
With COc1cc2ncnc(N(C)c3ccc4c(c3)/C(=C/c3cccc(Cl)c3)C(=O)N4C)c2cc1OC the IC50 was 2.51 µM (B16; MTT).
COc1cc2c3c(n(CCCN4CCOCC4)c(=O)c2cc1OC)-c1nc2c(cc1C3=O)OCO2 gave an IC50 of 0.608 µM (RD-ES; MTS; 72 h).
Cc1nc(Nc2ccc3c(c2)/C(=C/c2ccccc2)C(=O)N3C)c2ccccc2n1 gave an IC50 of 3.56 µM (B16; MTT).
The IC50 of CCNCCCn1c2c(c3cc(OC)c(OC)cc3c1=O)C(=O)c1cc3c(nc1-2)OCO3 is reported as 0.02 µM (RD-ES; MTS; 72 h).
Nc1ccc(/C=C/C(=O)N2CCc3c(oc4c(-c5ccc(F)cc5)cc(-c5ccc(C(=O)N6C[C@@H]7[C@H](C6)C7(F)F)nn5)cc34)C2)cn1 has an IC50 of over 20 µM (BXPC-3; CCK-8; 72 h).
C=CC(=O)c1cccnc1Nc1cccc(C(F)(F)F)c1 has a GI50 of 17.5 µM (BXPC-3; SRB; 48 h).
With Cc1nc(Nc2ccc3c(c2)/C(=C/c2ccccc2)C(=O)N3Cc2ccccc2)c2ccccc2n1 the IC50 was 15.1 µM (B16; MTT).
